Test results published in ChEMBL document CHEMBL5344432, “Identification of a Dual Autophagy and REV-ERB Inhibitor with in Vivo Anticancer Efficacy” (J Med Chem, 2024).
Calls of active or inactive are those of the source. The rule behind the calls is not given here.

How the values were obtained:
[1] = Metabolic stability in mouse liver microsomes assessed as half life preincubated for 15 mins followed by NADPH addition and measured after 1 to 2 hrs by LC-MS/MS analysis; assay type: ADME, Microsome; settings: liver microsomes, time 75-135 min
How it was run: (§1)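 Microsomal stability assessed in mouse, human, rat or dog liver microsomes with NADPH cofactor. Half-life and percent parent remaining at 60 and 120 min reported. Mean of at least two independent experiments, each in two technical replicates.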

[2] = Metabolic stability in mouse liver microsomes assessed as parent compound remaining preincubated for 15 mins followed by NADPH addition and measured after 2 hrs by LC-MS/MS analysis; assay type: ADME, Microsome; settings: time 135 min, read-out: Stability; how it was run: as §1
[3] = Metabolic stability in human liver microsomes assessed as parent compound remaining preincubated for 15 mins followed by NADPH addition and measured after 1 hr by LC-MS/MS analysis; assay type: ADME, Microsome; settings: time 75 min, read-out: Stability; how it was run: as §1
[4] = Metabolic stability in mouse liver microsomes assessed as half life preincubated for 15 mins followed by UDPGA addition and measured after 2 hrs by LC-MS/MS analysis; assay type: ADME, Microsome; settings: time 135 min
How it was run: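 Mouse and human liver microsomes incubated with UDPGA cofactor. Half-life and percent parent remaining at 120 min reported. Mean of at least two independent experiments, each in two technical replicates.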

[5] = Metabolic stability in rat liver microsomes assessed as half life preincubated for 15 mins followed by NADPH addition and measured after 1 to 2 hrs by LC-MS/MS analysis; assay type: ADME, Microsome; settings: liver microsomes, time 75-135 min; how it was run: as §1
[6] = Metabolic stability in dog liver microsomes assessed as half life preincubated for 15 mins followed by NADPH addition and measured after 1 to 2 hrs by LC-MS/MS analysis; assay type: ADME, Canis lupus familiaris, Microsome; settings: liver microsomes, time 75-135 min; how it was run: as §1
[7] = Metabolic stability in dog liver microsomes assessed as parent compound remaining preincubated for 15 mins followed by NADPH addition and measured after 1 to 2 hrs by LC-MS/MS analysis; assay type: ADME, Canis lupus familiaris, Microsome; settings: time 75-135 min; how it was run: as §1
BT-474 = test: Induction of apoptosis in human BT-474 cells assessed as increase in cleaved PARP level after 24 hrs; assay type: functional, cell-based; settings: dose 2.5-10 µM
How it was run: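 BT-474 cells treated at a range of concentrations. Apoptosis read out as caspase activity and as cleaved PARP protein by immunoblot.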

MDA-MB-231 = test: Cytotoxicity against human MDA-MB-231 cells; assay type: functional
How it was run: (§2)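 Human cancer lines (A375, MDA-MB-231, OMM-1, UPMM-2, CAPAN-2, HepG2, HT-29, HCT116) treated up to 30 μM. CC50 derived from concentration–response viability plots. Mean ± SEM, n ≥ 6. Two-tailed unpaired t test used between compounds.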

A-375 [8] = test: Cytotoxicity against human A-375 cells; assay type: functional; how it was run: as §2
[9] = Cytotoxicity against human UPMM-2 cells; assay type: functional; how it was run: as §2
Capan-2 = test: Cytotoxicity against human Capan-2 cells; assay type: functional; how it was run: as §2
HT-29 = test: Cytotoxicity against human HT-29 cells; assay type: functional; how it was run: as §2
[10] = Half life in CD1 mouse at 10 mg/kg, ip measured upto 24 hrs; assay type: ADME, organism-based; settings: in vivo
How it was run: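 Female CD1 mice given a single 10 mg/kg ip dose. Plasma concentration–time profile analyzed by noncompartmental analysis for half-life and volume of distribution. A two-compartment model was also fitted.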

[11] = Tolerability in CD1 mouse assessed as lethargy at 138 micromol/kg, ip; assay type: toxicity; settings: in vivo, dose 138 µmol/kg
How it was run: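 Female CD1 mice given daily ip injections at 138 μmol/kg (62 mg/kg). Animals observed for arched backs and lethargy.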

[12] = Tolerability in CD1 mouse assessed as reduction in body weight at 69 micromol/kg, ip administered every daily for 8 days; assay type: toxicity, organism-based; settings: in vivo, 192 h, dose 69 µmol/kg, time 8 day
How it was run: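 Body weight tracked in female CD1 mice under three regimens: 138 μmol/kg (62 mg/kg) ip daily, assessed after 2 days; 138 μmol/kg every other day over 8 days; 69 μmol/kg (31 mg/kg) daily over 8 days.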

[13] = Tolerability in CD1 mouse assessed as change in water intake at 69 micromol/kg, ip administered as 3 days on and 2 days off schedule and measured after 15 days; assay type: toxicity, organism-based; settings: in vivo, dose 69 µmol/kg
How it was run: (§3)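 Female CD1 mice given 69 μmol/kg (31 mg/kg) ip, 3 days daily then 2 days off, or saline. Body weight, food intake and water intake monitored daily for 15 days. Weight expressed relative to the day before treatment (100%). Mean ± SEM, n = 3.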

[14] = Tolerability in CD1 mouse assessed as change in food intake at 69 micromol/kg, ip administered as 3 days on and 2 days off schedule and measured after 15 days; assay type: toxicity, organism-based; settings: in vivo, 360 h, dose 69 µmol/kg, time 15 day; how it was run: as §3
A-375 [15] = test: Antitumor activity against human A-375 cells xenografted in NMRI-Foxn1nu mouse assessed as effect on autophagy by measuring increase in GFP-LC3-II expression at 30 mg/kg, ip administered for 2 days by immunoblotting analysis; assay type: functional, organism-based; settings: time 2.0 day
How it was run: (§4)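 Female NMRI-Foxn1nu mice bearing flank subcutaneous xenografts of GFP-LC3 reporter A375 cells, matched for tumor size, given 30 mg/kg ip or saline for 2 days. Euthanized 48 h after first injection. Tumor lysates immunoblotted with anti-LC3B for GFP-LC3-I and GFP-LC3-II. n = 3; unpaired two-tailed t test versus saline.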

A-375 [16] = test: Antitumor activity against human A-375 cells xenografted in NMRI-Foxn1nu mouse assessed as effect on autophagy by measuring increase in LC3-II/LC3-I ratio expression at 30 mg/kg, ip administered for 2 days by immunoblotting analysis; assay type: functional, organism-based; settings: time 2.0 day; how it was run: as §4
[17] = Inhibition of REV-ERBbeta (unknown origin) transcription expressed in HEK293 cells incubated for 24 hrs by gaussia luciferase based assay; assay type: cell-based; settings: Homo sapiens, HEK293, 24 h
How it was run: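 HEK-293 cells cotransfected with REV-ERBβ and a luciferase reporter driven by two repeats of a REV-ERB response element (RevRE) consensus, then treated across a concentration range. Luciferase activity is expressed as fold of DMSO vehicle, mean ± SEM, n = 6, and EC50 is taken from the concentration-response curve. A parallel reporter carrying a mutated RevRE served as a specificity control.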

A375 (human) [18] = test: Inhibition of autophagy in human A375 cells expressing EGFP-LC3B assessed as increase in LC3-II protein level at 2.5 uM after 24 hrs by immunoblotting analysis
[19] = Metabolic stability in mouse liver microsomes assessed as half-life preincubated for 15 mins followed by UDPGA addition and measured after 2 hrs by LC-MS/MS analysis
A375 (human) [20] = test: Inhibition of autophagy in human A375 cells expressing EGFP-LC3B assessed as accumulation of autophagosome after 24 hrs by Hoechst 33342 staining based fluorescent microscopy analysis; settings: dose 1.25-5 µM
Mus musculus = test: In vivo inhibition of REV-ERB in human A375 cells xenografted in NMRI-Foxn1nu mouse assessed as increase in BMAL1 gene expression at 30 mg/kg, ip administered for 2 days and measured after 48 hrs

For `Fc1ccc(C2(NCc3ccc(F)c(CC4CCNCC4)c3)CCCC2)cc1`, the half-life [1] was > 2 h, the remaining at 2 h [2] was 72% and the remaining at 1 h [3] was 81%. For the same molecule, the half-life [4] was > 2 h, the half-life [5] was > 1 h and the half-life [6] was > 1 h. The Stability [7] was 89%, the Activity (BT-474) was “Dose-Dependent Effect” and the CC50 (MDA-MB-231) was 2.97 µM. For the same molecule, the CC50 (A-375 [8]) was 2.56 µM, the CC50 [9] was 1.09 µM and the CC50 (Capan-2) was 6.86 µM. For the same molecule, the CC50 (HT-29) was 4.74 µM, the t1/2 [10] was 9.67 h and the Activity [11] was “Non-Toxic”. For the same molecule, the Activity [12] was “Toxic”, the Activity [13] was “Non-Toxic” and the Activity [14] was “Non-Toxic”. The Activity (A-375 [15]) was “Active”, the Activity (A-375 [16]) was “Active” and the EC50 [17] was 3.61 µM. For the same molecule, the inhibition (A375 (human) [18]) was “Active”, the t1/2 at 2 h [19] was > 2 h and the inhibition (A375 (human) [20]) was “Dose-Dependent Effect”. The inhibition (Mus musculus) was “Active”.
